Assay results published in article PMC4332869 (Cancer chemotherapy and pharmacology, 2010).
Read-outs that look alike come from different tables or passages of the source.

Columns and labels:
[1] = Plasma pharmacokinetics in A375 tumor-bearing nude mice; format: in vivo, mouse; details: for AUC: AUC0–24 h
Outline: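 Tumor-bearing nude mice got oral 5 or 10 mg/kg once, or 10 mg/kg daily for 7 days (tumors ≥600 mm3), as suspension in 1% Tween 80/PBS. Plasma came by cardiac exsanguination under isoflurane at 0.5–24 h (single) or 1–24 h after the last dose, n = 4. Acetonitrile/methanol extraction with analog internal standard. LC/MS/MS MRM, N-desmethyl m/z 445→287. Noncompartmental analysis; AUC by trapezoidal rule.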

A375 cell line = assay: Anti-proliferative response in cells grown in culture; format: cell-based, human; details: data not shown
[2] = cited from earlier work; for AUC: AUC0–12 h
[3] = system: tumor ERK phosphorylation (MEK1/2 inhibition); assay: Inhibition of tumor ERK phosphorylation by western blot; format: in vivo, mouse; details: A375 tumor
Outline: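 Male athymic BALB/c nude mice carrying s.c. rear-flank A375 xenografts (5 million cells in 4:1 serum-free RPMI:Matrigel), tumors ≥400 mm3, got one oral gavage of 5 or 10 mg/kg in 1% Tween 80/PBS. Four mice were killed per time point (0.5–24 h). Frozen tumor was sonicated in Triton/Tris pH 7.5 lysis buffer, then SDS-PAGE with pERK/ERK immunoblot. % inhibition = 100×(1 − treated pERK/ERK ÷ vehicle pERK/ERK).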

[4] = Tissue and tumor distribution in A375 tumor-bearing nude mice; format: in vivo, mouse; details: for P:TAUC: plasma to tissue AUC ratio
[5] = system: A375 human melanoma xenograft tumors; assay: Tumor apoptosis; format: in vivo, mouse; details: A375 xenograft tumor sections, versus vehicle
Outline: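 A375 xenograft tumors from oral-dosed and vehicle nude mice were formalin-fixed and paraffin-embedded, then cut into 5 μm sections. Sections were stained by TUNEL (TMR red in situ cell death kit) for apoptosis and by H&E for necrotic area, then imaged by fluorescence microscopy.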

patients = details: ref [1], cited from earlier work
[6] = metabolite in mouse plasma, AZD6244 5 mg/kg single oral dose
[7] = metabolite in mouse plasma, AZD6244 10 mg/kg once daily 7 days, steady state
[8] = metabolite in mouse plasma, AZD6244 10 mg/kg single oral dose
[9] = human plasma, 100 mg single dose, ref Adjei et al. [1]
[10] = mouse plasma, 5 mg/kg single oral dose
[11] = mouse plasma, 10 mg/kg oral once daily 7 days, steady state
[12] = mouse plasma, 10 mg/kg single oral dose
[13] = nude, mouse, plasma, po, 5 mg/kg
[14] = nude, mouse, plasma, po, 10 mg/kg

Compound: O=C(NOCCO)c1cc2[nH]cnc2c(F)c1Nc1ccc(Br)cc1Cl [AZD6244-N-desmethyl]
- AUC0–24 h [1, 6]: 3,597 ng/(mL h)
- Cmax [1, 6]: 505 ng/mL
- T1/2γ [1, 6]: 3.68 h
- Tmax [1, 6]: 1.0 h
- AUC0–24 h [1, 7]: 3,709 ng/(mL h)
- Cmax [1, 7]: 554 ng/mL
- T1/2γ [1, 7]: 2.37 h
- Tmax [1, 7]: 1.0 h
- AUC0–24 h [1, 8]: 4,993 ng/(mL h)
- Cmax [1, 8]: 865 ng/mL
- T1/2γ [1, 8]: 2.79 h
- Tmax [1, 8]: 2.0 h
- potency of cellular growth inhibition in vitro relative to parent (A375 cell line): approximately twice the potency of the parent

Compound: Cn1cnc2c(F)c(Nc3ccc(Br)cc3Cl)c(C(=O)NOCCO)cc21 [AZD6244]
- human AUC ([2]; clinical exposure compared with mouse 10 mg/kg once daily, ref [1]): 10,012 ng/(mL h)
- AUC [2, 9]: 3,124 ng/(mL h)
- Cmax [2, 9]: 807 ng/mL
- T1/2γ [2, 9]: 4.5 h
- AUC ([2]; human plasma, 100 mg steady state, ref Adjei et al. [1]): 5,006 ng/(mL h)
- AUC0–12 h ([2]; humans given 100 mg AZD6244 free-base suspension BID, ref [1]): 3,124 ng/(mL h)
- AUC0–12 h ([2]; humans given 200 mg AZD6244 free-base suspension BID, ref [1]): 5,234 ng/(mL h)
- peak inhibition of phosphorylated ERK ([3]; 5 mg/kg single dose): 72%
- peak inhibition of phosphorylated ERK ([3]; 10 mg/kg single dose): 80%
- AUC0–12 h ([4]; gut, 5 mg/kg, single dose): 5,008 ng/(g h)
- AUC0–12 h ([4]; gut, 10 mg/kg, single dose): 6,845 ng/(g h)
- AUC0–12 h ([4]; gut, 10 mg/kg, steady state): 2,278 ng/(g h)
- AUC0–12 h ([4]; liver, 5 mg/kg, single dose): 4,356 ng/(g h)
- Cmin ([4]; liver, 5 mg/kg, single dose): 299 ng/g
- AUC0–12 h ([4]; liver, 10 mg/kg, single dose): 8,028 ng/(g h)
- Cmin ([4]; liver, 10 mg/kg, single dose): 110 ng/g
- AUC0–12 h ([4]; liver, 10 mg/kg, steady state): 6,781 ng/(g h)
- Cmin ([4]; liver, 10 mg/kg, steady state): 100 ng/g
- ratio of free drug in plasma to free drug in tissue (fB/fT) ([4]; mouse, single oral dose): 1.8
- AUC0–12 h ([4]; muscle, 10 mg/kg, single dose): 667 ng·h/g
- Cmin ([4]; muscle, 10 mg/kg, single dose): 896 ng/g
- Cmin ([4]; muscle, 10 mg/kg, steady state): 1,649 ng/g
- Cmax ([4]; nude, mouse, gut, po, 5 mg/kg, single dose): 1220 ng/g
- Cmax ([4]; nude, mouse, gut, po, 10 mg/kg, single dose): 1930 ng/g
- Cmax at 1 week ([4]; nude, mouse, gut, po, 10 mg/kg, steady state): 6780 ng/g
- half-life ([4]; nude, mouse, gut, po, 10 mg/kg, t1/2, gut, single dose): 1 h
- Tmax ([4]; nude, mouse, liver, lung, kidney, gut, muscle, skin, tumor, po, 10 mg/kg): 0.5 to 2 h
- Cmax ([4]; nude, mouse, lung, po, 5 mg/kg, single dose): 206 ng/g
- Cmax ([4]; nude, mouse, lung, po, 10 mg/kg, single dose): 327 ng/g
- half-life ([4]; nude, mouse, lung, po, 10 mg/kg, t1/2, lung, single dose): 1 h
- Cmax at 1 week ([4]; nude, mouse, muscle, po, 10 mg/kg, steady state): 2040 ng/g
- Cmax ([4]; nude, mouse, skin, po, 5 mg/kg, single dose): 136 ng/g
- Cmax ([4]; nude, mouse, skin, po, 10 mg/kg, single dose): 169 ng/g
- Cmax ([4]; nude, mouse, tumor, po, 5 mg/kg, single dose): 501 ng/g
- Cmax ([4]; nude, mouse, tumor, po, 10 mg/kg, single dose): 861 ng/g
- Cmax ([4]; nude, mouse, tumor, po, 10 mg/kg, steady state): 487 ng/g
- P:TAUC ([4]; gut, 5 mg/kg, single dose): 2.28
- P:TAUC ([4]; gut, 10 mg/kg, single dose): 2.66
- P:TAUC ([4]; gut, 10 mg/kg, steady state): 7.41
- P:TAUC ([4]; liver, 5 mg/kg, single dose): 2.62
- P:TAUC ([4]; liver, 10 mg/kg, single dose): 2.27
- P:TAUC ([4]; liver, 10 mg/kg, steady state): 2.49
- P:TAUC ([4]; lung, 5 mg/kg, single dose): 10.55
- P:TAUC ([4]; lung, 10 mg/kg, single dose): 7.45
- P:TAUC ([4]; muscle, 5 mg/kg, single dose): 14.06
- P:TAUC ([4]; muscle, 10 mg/kg, single dose): 27.33
- P:TAUC ([4]; muscle, 10 mg/kg, steady state): 18.16
- P:TAUC ([4]; skin, 5 mg/kg, single dose): 14.25
- P:TAUC ([4]; skin, 10 mg/kg, single dose): 16.56
- P:TAUC ([4]; tumor, 5 mg/kg, single dose): 3.17
- P:TAUC ([4]; tumor, 10 mg/kg, single dose): 3.82
- P:TAUC ([4]; tumor, 10 mg/kg, steady state): 4.45
- AUC0–12 h ([4]; skin, 5 mg/kg, single dose): 802 ng·h/g
- AUC0–12 h ([4]; tumor, 5 mg/kg, single dose): 3,601 ng/(g h)
- Cmin ([4]; tumor, 5 mg/kg, single dose): 44 ng/g
- AUC0–12 h ([4]; tumor, 10 mg/kg, single dose): 4,776 ng/(g h)
- Cmin ([4]; tumor, 10 mg/kg, single dose): 130 ng/g
- Cmin ([4]; tumor, 10 mg/kg, steady state): 52 ng/g
- T1/2γ [1, 10]: 2.81 h
- AUC [1, 10]: 11,910 ng/(mL h)
- T1/2γ [1, 11]: 2.29 h
- AUC [1, 11]: 17,525 ng/(mL h)
- T1/2γ [1, 12]: 2.62 h
- AUC [1, 12]: 18,976 ng/(mL h)
- CL/F [1, 13]: 6.67 mL/min/kg
- Cmax [1, 13]: 2970 ng/mL
- Tmax [1, 13]: 0.5 h
- Vd/F [1, 13]: 1.7 L/kg
- CL/F [1, 14]: 8.33 mL/min/kg
- Cmax [1, 14]: 3350 ng/mL
- Tmax [1, 14]: 2 h
- Vd/F [1, 14]: 2 L/kg
- apoptotic cells as measured by TUNEL [5]: slight increase in apoptotic cells as measured by TUNEL, this increase was not statistically significant
- necrotic area [5]: no difference in necrotic area
- patients with stable disease of five or more months (patients; 9 of 54 patients): 16%
- tolerability (patients; most common toxicity skin rash, diarrhea, nausea and fatigue): well tolerated
